Reference: paper PMC4002067 (Journal of Medicinal Chemistry, 2014)

How the values were obtained:
SIRT1 [1] = biological target: T1, SIRT1 (Homo sapiens, UniProt Q96EB6); experiment: SIRT-Glo enzyme inhibition assay, SIRT1; format: biochemical; conditions: for selectivity for SIRT1 (over SIRT2): from IC50 values
T1 sequence (Q96EB6 1-747): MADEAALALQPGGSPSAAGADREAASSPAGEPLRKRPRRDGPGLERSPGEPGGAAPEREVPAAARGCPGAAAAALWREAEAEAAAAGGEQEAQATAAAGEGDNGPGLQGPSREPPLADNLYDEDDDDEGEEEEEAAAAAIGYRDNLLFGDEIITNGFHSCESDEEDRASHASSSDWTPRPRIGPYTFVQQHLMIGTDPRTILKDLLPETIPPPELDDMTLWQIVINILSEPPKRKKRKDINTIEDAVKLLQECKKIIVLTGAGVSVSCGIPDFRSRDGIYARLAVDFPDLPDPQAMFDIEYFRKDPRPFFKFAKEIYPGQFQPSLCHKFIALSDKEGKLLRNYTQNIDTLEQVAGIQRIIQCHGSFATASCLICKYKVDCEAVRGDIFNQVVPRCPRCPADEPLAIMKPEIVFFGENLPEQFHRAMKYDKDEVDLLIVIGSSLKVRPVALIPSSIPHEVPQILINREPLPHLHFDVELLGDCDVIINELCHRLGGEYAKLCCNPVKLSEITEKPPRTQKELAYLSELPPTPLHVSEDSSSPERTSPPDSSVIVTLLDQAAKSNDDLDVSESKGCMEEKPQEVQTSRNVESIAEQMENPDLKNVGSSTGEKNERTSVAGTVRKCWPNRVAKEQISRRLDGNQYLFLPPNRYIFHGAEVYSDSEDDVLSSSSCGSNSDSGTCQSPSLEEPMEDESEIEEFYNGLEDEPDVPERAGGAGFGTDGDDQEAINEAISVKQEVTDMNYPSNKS

[2] = Cytotoxicity in nontransformed B-cell lines; format: cell-based; conditions: human, nontransformed EBV-immortalized B-cell lines B1 and B2
In short: (§1)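 Cells grown under standard conditions and treated in 96-well format with test compound in DMSO (final DMSO 0.25%) or DMSO control for 72 h. Viability was read as luminescence with CellTiterGlo. Assays were run in triplicate, and values are averages of two independent experiments.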

[3] = system: lymphoma and epithelial cancer cell lines; experiment: Cytotoxicity across lymphoma and epithelial cancer cell lines; format: cell-based; conditions: 72 h, read-out: cytotoxicity IC50 range
In short: as §1

[4] = system: SIRT2-mediated deacetylation of α-tubulin in NCI-H460 cells; experiment: α-tubulin acetylation by Western blot; format: cell-based, human; conditions: 4 h treatment
SIRT3 = biological target: T2, SIRT3 (Homo sapiens, UniProt Q9NTG7); experiment: SIRT-Glo enzyme inhibition assay, SIRT3; format: biochemical; conditions: 50 μM compound
T2 sequence (Q9NTG7 1-399): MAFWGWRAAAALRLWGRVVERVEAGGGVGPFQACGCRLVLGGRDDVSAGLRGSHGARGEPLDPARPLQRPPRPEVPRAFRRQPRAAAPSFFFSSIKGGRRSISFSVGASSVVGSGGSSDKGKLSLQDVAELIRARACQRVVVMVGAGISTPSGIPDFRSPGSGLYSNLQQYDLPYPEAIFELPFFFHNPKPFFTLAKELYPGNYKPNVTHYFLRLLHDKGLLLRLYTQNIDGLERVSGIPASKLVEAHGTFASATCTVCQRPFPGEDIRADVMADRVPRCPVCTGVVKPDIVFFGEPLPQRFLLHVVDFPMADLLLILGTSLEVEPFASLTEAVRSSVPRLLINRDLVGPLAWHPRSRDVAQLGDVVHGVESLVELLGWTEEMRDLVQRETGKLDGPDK

SIRT2 = biological target: T3, SIRT2 (Homo sapiens, UniProt Q8IXJ6); experiment: SIRT-Glo enzyme inhibition assay, SIRT2; format: biochemical; conditions: 50 μM compound
T3 sequence (Q8IXJ6 1-389): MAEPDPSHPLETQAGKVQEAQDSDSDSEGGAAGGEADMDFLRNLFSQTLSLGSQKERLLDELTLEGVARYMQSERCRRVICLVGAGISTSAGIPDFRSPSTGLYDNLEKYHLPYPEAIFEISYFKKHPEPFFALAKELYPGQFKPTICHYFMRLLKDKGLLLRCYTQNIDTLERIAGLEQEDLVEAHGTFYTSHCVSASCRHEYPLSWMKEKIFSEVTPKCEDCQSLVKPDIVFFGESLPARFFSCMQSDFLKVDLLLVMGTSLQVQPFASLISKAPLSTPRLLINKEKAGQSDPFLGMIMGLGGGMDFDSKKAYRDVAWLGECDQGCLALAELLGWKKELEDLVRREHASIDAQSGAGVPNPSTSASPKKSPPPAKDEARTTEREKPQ

SIRT1 [5] = biological target: T1, SIRT1; experiment: Saturation transfer difference; format: binding; conditions: 1.5 μM SIRT1, 200 μM compound, naphthalene numbering
[6] = drawback stated in the introduction; cited from earlier work

## Cc1ccc(-c2[nH][nH]c(=O)c2Cc2c(O)ccc3cc(Br)ccc23)cc1 [compound 14, 4-[(6-Bromo-2-hydroxynaphthalen-1-yl)methyl]-5-(4-methylphenyl)-2,3-dihydro-1H-pyrazol-3-one]
SIRT1 [1]
  selectivity for SIRT1 (over SIRT2): greater than 5 fold

## Cc1ccc(-c2[nH]oc(=O)c2Cc2c(O)ccc3cc(Br)ccc23)cc1 [compound 24, 4-[(6-Bromo-2-hydroxynaphthalen-1-yl)methyl]-3-(4-methylphenyl)-2,5-dihydro-1,2-oxazol-5-one]
[2]
  IC50 at 72 h: 22 to 28 µM
[3]
  IC50: 3 to 7 µM
[4]
  α-tubulin acetylation: rapid and robust dose-dependent increase in α-tubulin acetylation
SIRT1 [1]
  selectivity for SIRT1 (over SIRT2): 7.8 fold

## 4-[(2-Chloro-6-hydroxy-4-methylquinolin-5-yl)methyl]-5-(4-methylphenyl)-2,3-dihydro-1H-pyrazol-3-one [compound 22]
SIRT3
  SIRT3 (% inh): 32%
SIRT1 [1]; 50 μM compound
  SIRT1 (% inh): 27%
SIRT2
  SIRT2 (% inh): 24%

## CC(C)c1ccc(-c2[nH][nH]c(=O)c2Cc2c(O)ccc3nc(Cl)ccc23)cc1 [compound 23, 4-[(2-Chloro-6-hydroxyquinolin-5-yl)methyl]-5-[4-(propan-2-yl)phenyl]-2,3-dihydro-1H-pyrazol-3-one]
SIRT1 [1]
  selectivity for SIRT1 (over SIRT2): > 3 fold

## Cc1ccc(-c2[nH][nH]c(=O)c2Cc2c(O)ccc3nc(Cl)ccc23)cc1 [compound 20, 4-[(2-Chloro-6-hydroxyquinolin-5-yl)methyl]-5-(4-methylphenyl)-2,3-dihydro-1H-pyrazol-3-one]
SIRT1 [5]
  relative STD signal intensity, C-7 proton: 100%

## O=c1[nH]c(=S)[nH]c(-c2ccccc2)c1Cc1c(O)ccc2ccccc12 [compound 1, 5-[(2-hydroxy-1-naphthyl)methyl]-6-phenyl-2-thioxo-2,3-dihydro-4(1H)-pyrimidinone]
[6]
  solubility: poor solubility
